Source: ChEMBL document CHEMBL1123849, “Synthesis and binding affinities of analogues of cholecystokinin-(30-33) as probes for central nervous system cholecystokinin receptors” (J Med Chem, 1987)
Square brackets hold non-standard residues; d marks the D form. Peptide text beside a SMILES is read from it. * marks the point of attachment. sY = N[C@@H](Cc1ccc(OS(=O)(=O)O)cc1)C(=O)O; Boc = CC(C)(C)OC(=O)*

Molecular target: T1, Cholecystokinin receptor (Mus musculus, UniProt O08786+P56481)
T1 sequence (O08786 whole entry): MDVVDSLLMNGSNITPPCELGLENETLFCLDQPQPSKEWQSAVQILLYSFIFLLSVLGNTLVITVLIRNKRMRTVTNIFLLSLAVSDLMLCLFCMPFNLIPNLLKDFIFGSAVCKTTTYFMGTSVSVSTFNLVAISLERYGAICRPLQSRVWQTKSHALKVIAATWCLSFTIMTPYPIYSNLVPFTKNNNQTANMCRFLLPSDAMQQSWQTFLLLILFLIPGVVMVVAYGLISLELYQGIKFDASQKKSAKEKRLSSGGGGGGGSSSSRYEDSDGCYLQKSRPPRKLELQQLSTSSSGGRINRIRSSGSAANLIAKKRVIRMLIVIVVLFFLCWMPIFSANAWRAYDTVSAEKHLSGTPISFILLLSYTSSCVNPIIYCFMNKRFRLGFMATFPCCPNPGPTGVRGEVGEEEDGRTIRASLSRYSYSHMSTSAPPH
T1 sequence (P56481 whole entry): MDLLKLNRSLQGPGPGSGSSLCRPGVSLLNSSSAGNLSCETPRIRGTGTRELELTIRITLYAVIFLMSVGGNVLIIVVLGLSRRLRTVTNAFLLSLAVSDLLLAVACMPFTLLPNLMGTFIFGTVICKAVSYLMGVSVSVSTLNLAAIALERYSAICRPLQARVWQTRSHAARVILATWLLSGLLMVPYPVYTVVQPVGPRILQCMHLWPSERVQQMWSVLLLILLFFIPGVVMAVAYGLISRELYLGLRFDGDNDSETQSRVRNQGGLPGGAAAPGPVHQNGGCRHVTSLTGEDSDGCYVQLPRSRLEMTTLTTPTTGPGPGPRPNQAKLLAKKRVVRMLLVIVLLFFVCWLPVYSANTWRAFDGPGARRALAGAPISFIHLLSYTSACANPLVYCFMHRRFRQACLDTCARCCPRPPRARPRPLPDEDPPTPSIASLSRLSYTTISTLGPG
Experiment: Displacement of [3H]pentagastrin from Cholecystokinin receptor of mouse cerebral cortex
Assay type: tissue-based
Outline: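 Radioligand was [3H]-Boc-β-alanyl-CCK-30-33 (pentagastrin), displaced from central CCK receptors in homogenized mouse cerebral cortex.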

Row | SMILES | Ki [nM]
1 | CC(C)(C)OC(=O)N[C@@H](Cc1c[nH]c2ccccc12)C(=O)NCC(=O)N[C@@H](CC(=O)O)C(=O)N[C@@H](Cc1ccccc1)C(N)=O (Boc-WGDF-NH2) | 1600
2 | CSCC[C@H](NC(=O)[C@H](Cc1ccc(OS(=O)(=O)O)cc1)NC(=O)[C@@H](N)CC(=O)O)C(=O)NCC(=O)N[C@@H](Cc1c[nH]c2ccccc12)C(=O)N[C@@H](CCSC)C(=O)N[C@@H](CC(=O)O)C(=O)N[C@@H](Cc1ccccc1)C(N)=O (stereo in doubt; 1) [SINCALIDE] | 3
3 | CSCC[C@H](N)C(=O)N[C@@H](CC(=O)O)C(=O)N[C@@H](Cc1ccccc1)C(N)=O (H-Met-Asp-Phe-NH2) | 100000
4 | CSCC[C@H](NC(=O)[C@H](Cc1c[nH]c2ccccc12)NC(=O)OC(C)(C)C)C(=O)N[C@@H](CC(=O)O)C(=O)N[C@@H](Cc1ccccc1)C(N)=O | 1.8
5 | CSCC[C@H](NC(=O)[C@H](Cc1ccc(OS(=O)(=O)O)cc1)NC(=O)[C@@H](N)CC(=O)O)C(=O)NCC(=O)N[C@@H](Cc1c[nH]c2ccccc12)C(=O)N[C@@H](CCSC)C(=O)N[C@@H](CC(=O)O)C(=O)N[C@@H](Cc1ccccc1)C(N)=O (stereo in doubt; 2) [SINCALIDE] | 180
6 | CSCC[C@H](NC(=O)[C@@H](N)Cc1c[nH]c2ccccc12)C(=O)N[C@@H](CC(=O)O)C(=O)N[C@@H](Cc1ccccc1)C(N)=O [TETRAGASTRIN] | 3
7 | CC(C)(C)OC(=O)N[C@@H](Cc1c[nH]c2ccccc12)C(=O)NCCC(=O)NC(Cc1ccccc1)C(N)=O (stereo partly specified) | 45000
8 | CSCC[C@H](NC(=O)[C@H](Cc1c[nH]c2ccccc12)NC(=O)OC(C)(C)C)C(=O)NCC(=O)N[C@@H](Cc1ccccc1)C(N)=O (Boc-WMGF-NH2) | 24000
9 | CSCC[C@H](NC(=O)[C@H](Cc1c[nH]c2ccccc12)NC(=O)CCNC(=O)OC(C)(C)C)C(=O)N[C@@H](CC(=O)O)C(=O)N[C@@H](Cc1ccccc1)C(N)=O [PENTAGASTRIN] | 0.6
10 | CSCC[C@H](NC(=O)[C@H](Cc1c[nH]c2ccccc12)NC(=O)CNC(=O)[C@H](CCSC)NC(=O)[C@@H](N)Cc1ccc(OS(=O)(=O)O)cc1)C(=O)N[C@@H](CC(=O)O)C(=O)N[C@@H](Cc1ccccc1)C(N)=O (H-[sY]MGWMDF-NH2) | 2
11 | CC(C)(C)OC(=O)N[C@@H](Cc1c[nH]c2ccccc12)C(=O)NCC(=O)N[C@@H](Cc1ccccc1)C(N)=O (Boc-Trp-Gly-Phe-NH2) | 11000
